ChEMBL document CHEMBL1146679, “Synthesis and biological evaluation of pyrrolo[2,1-c][1,4]benzodiazepine (PBD) C8 cyclic amine conjugates” (2004)

Legend:
Nucleic Acid [1] = assay: In vitro induced thermal stabilization of duplex DNA melting after incubation with the compound (20 uM) at 37 C for 0 h; assay type: functional; conditions: Bos taurus
Summary of the method: (§1)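 Duplex calf thymus DNA (100 µM in DNAp) mixed with ligand (20 µM), 5:1 molar ratio, in 10 mM NaH2PO4/Na2HPO4 + 1 mM Na2EDTA, pH 7.00 ± 0.01; held at 37 °C for 0, 4 or 18 h before thermal melting; ΔTm relative to DNA alone, ±0.1 °C, at least 3 determinations.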

Nucleic Acid [2] = assay: In vitro induced thermal stabilization of duplex DNA melting after incubation with the compound (20 uM) at 37 C for 4 h; assay type: functional; conditions: Bos taurus; summary of the method: as §1
SK-OV-3 = assay: Concentration required to inhibit SKOV-3 cell growth when compared with control after incubation for 96 hr at 37 C; assay type: functional, cell-based; conditions: Homo sapiens
Summary of the method: (§2)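 Human ovarian tumour lines (SKOV-3, A2780, A2780cisR, CH1, CH1cisR) exposed to agent for 96 h at 37 °C; growth compared with PBD-free controls; IC50 taken as concentration giving 50% growth inhibition.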

A2780 [3] = assay: Concentration required to inhibit A2780 cell growth when compared with control after incubation for 96 hr at 37 C; assay type: functional, cell-based; conditions: Homo sapiens; summary of the method: as §2
CH1 [4] = assay: Concentration required to inhibit CH1cisR tumor cell growth when compared with control after incubation for 96 hr at 37 C; assay type: functional, cell-based; conditions: Homo sapiens; summary of the method: as §2
CH1 [5] = assay: Concentration required to inhibit CH1 tumor cell growth when compared with control after incubation for 96 hr at 37 C; assay type: functional, cell-based; conditions: Homo sapiens; summary of the method: as §2
A2780 [6] = assay: Concentration required to inhibit A2780cisR cell growth when compared with control after incubation for 96 h at 37 C; assay type: functional, cell-based; conditions: Homo sapiens; summary of the method: as §2
CH1 [7] = assay: Resistance factor was determined as IC50 cisplatin-resistant/parent for human CH1cisR tumor ovarian cell line; assay type: functional
Summary of the method: (§3)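 Resistance factor computed as IC50 in cisplatin-resistant line divided by IC50 in parent line, for the A2780/A2780cisR and CH1/CH1cisR pairs, from 96 h, 37 °C growth-inhibition assays against PBD-free controls.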

A2780 [8] = assay: Resistance factor was determined as IC50 cisplatin-resistant/parent for human A2780 ovarian cell line; assay type: functional; summary of the method: as §3
Nucleic Acid [9] = assay: In vitro induced thermal stabilization of duplex DNA melting after incubation with the compound (20 uM) at 37 C for 18 h; assay type: functional; conditions: Bos taurus; summary of the method: as §1
Nucleic Acid [10] = assay: gIn vitro induced thermal stabilization of duplex DNA melting after incubation with the compound (20 uM) at 37 C for 0 h; assay type: functional; conditions: Bos taurus; summary of the method: as §1
[11] = Activity in NCI standard hollow fibre assay after subcutaneous administration; assay type: functional
[12] = Total activity in NCI standard hollow fibre assay; assay type: functional
[13] = Activity in NCI standard hollow fibre assay after intraperitoneal administration; assay type: functional

| Structure (SMILES) | ΔTm (Nucleic Acid [1]) [°C] | ΔTm (Nucleic Acid [2]) [°C] | Concentration (SK-OV-3) [µM] | Concentration (A2780 [3]) [µM] | Concentration (CH1 [4]) [µM] | Concentration (CH1 [5]) [µM] | Concentration (A2780 [6]) [µM] | RF (CH1 [7]) | RF (A2780 [8]) | ΔTm (Nucleic Acid [9]) [°C] | ΔTm (Nucleic Acid [10]) [°C] | Score [11] | Score [12] | Score [13] |
| --- | --- | --- | --- | --- | --- | --- | --- | --- | --- | --- | --- | --- | --- | --- |
| COc1cc2c(cc1OC)C(=O)N1CCC[C@H]1C=N2 | 0.2 | 0.4 | 1.7 | 0.064 | 0.11 | 0.082 | 0.155 | 1.3 | 2.4 | 0.6 |  |  |  |  |
| COc1cc2c(cc1OCCC(=O)N1CCCC1)N=C[C@@H]1CCCN1C2=O |  | 0.9 | 5.4 | 1.5 | 1.85 | 1.4 | 4.3 | 1.3 | 2.9 | 1.2 | 0.5 |  |  |  |
| COc1cc2c(cc1OCCC(=O)N1CCCCC1)N=C[C@@H]1CCCN1C2=O | 0.8 | 0.9 | 23.5 | 3.2 | 7.9 | 4.9 | 14.5 | 1.6 | 4.5 | 1.2 |  |  |  |  |
| COc1cc2c(cc1OCCC(=O)N1Cc3ccccc3C1)N=C[C@@H]1CCCN1C2=O | 1 | 1.1 | 1.45 | 0.23 | 0.42 | 0.24 | 0.94 | 2 | 4 | 1.3 |  | 2 | 40 | 40 |
| COc1cc2c(cc1OCc1ccccc1)N=C[C@@H]1CCCN1C2=O | 0.2 | 0.4 | 0.46 | 0.17 | 0.145 | 0.145 | 0.48 | 1 | 2.8 | 0.4 |  |  |  |  |
| COc1cc2c(cc1OCCC(=O)N1CCc3ccccc31)N=C[C@@H]1CCCN1C2=O | 0.7 | 1 | 5.8 | 1.55 | 3 | 1.5 | 4.9 | 2 | 3.2 | 1.2 |  |  |  |  |
